Assay: Steady-state intrinsic tryptophan fluorescence of BclXL
Assay type: physicochemical
Conditions: 5μM BclXL, excitation 290nm, 25 °C
In short: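 Tryptophan emission of 5 μM full-length human BclXL (N-His, E. coli-expressed) alone in 50 mM acetate pH 4, phosphate pH 6, Tris pH 8 or CAPS pH 10. 25 °C, 10-mm cuvette; excitation 290 nm; emission scanned 300–500 nm; 2.5-nm bandwidths. Spectra corrected against buffer reference. At least three repeats.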

Q: What does the source list for “full-length BclXL: Full-length human BclXL (residues 1-233), N-terminal His-tag, expressed in Escherichia coli”?
A: intrinsic fluorescence vs pH (pH 4, 6, 8, 10): drops as the pH changes from 4 to 6, it undergoes substantial enhancement at pH 8 only to drop again at pH 10; tryptophan emission maximum (pH-independent): around 338 nm

Reference: publication PMC3483416 (Archives of biochemistry and biophysics, 2012)
